# Data: publication PMC12334575 (Nature Communications, 2025)
# Legend:
# Format in all cases: cell-based, Candida auris
# C. auris CBS10913 = test: Intracellular drug accumulation assay; conditions: C. auris CBS10913, 20 µM, 10 min, 30 °C, PBS, silicone oil centrifugation, LC-MS
# Summary of the method: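 Yeast subcultured in SDB at 30 °C with shaking to mid-log (OD530 ≈ 0.6), washed twice in PBS and resuspended in PBS. Equilibrated 5 min at 30 °C, then test compound added to 20 µM final for 10 min. Cells spun at 13,000×g through pre-cooled silicone oil; intracellular compound quantified by LC-MS. Biological triplicates.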
# C. auris CBS12775 = test: Checkerboard assay coniotin A with caspofungin; conditions: refractory C. auris, checkerboard (Fig. 4a)
# C. auris CBS 10913 = test: High-throughput screening of crude extracts and PFL fractions; conditions: identified in active fractions of WAC11175, result in words
# Summary of the method: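 Primary screen: C. auris CBS 10913 colonies grown on YPD agar at 30 °C for 48 h, then suspended in RPMI 1640. 1 µL crude extract or fraction added to 49 µL culture in 384-well format, in duplicate. […] OD530 read after 48 h; hits defined as ≥75% growth inhibition versus untreated. For follow-up, producer strains were regrown on Bennett's agar at 30 °C for 7 days, extracts fractionated on C18, and DMSO-dissolved fractions retested in broth microdilution.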
Compound,Intracellular accumulation (C. auris CBS10913),MIC of caspofungin in the presence of coniotin A (C. auris CBS12775) [µg/mL],Activity against C. auris (C. auris CBS 10913)
CC[C@H](C)C[C@H](C)CCCCCCCCC(=O)N[C@H]1C[C@@H](O)[C@@H](NCCN)NC(=O)[C@@H]2[C@@H](O)CCN2C(=O)[C@H]([C@H](O)CCN)NC(=O)[C@H]([C@H](O)[C@@H](O)c2ccc(O)cc2)NC(=O)[C@@H]2C[C@@H](O)CN2C(=O)[C@H]([C@@H](C)O)NC1=O [Caspofungin],measurable accumulation,2,
enniatin A1,,,significant activity
enniatin B1,,,significant activity
